Consider 10 compounds from ChEMBL document CHEMBL1135512 (J Med Chem, 2002).

The subject of series [1] is Plasmodium falciparum. The series is described as follows: Percent reversal against Plasmodium falciparum W2 at 1 uM DEEA. The format is functional.
A short description of series [2]: Partition coefficient (logP). The format is physicochemical. The conditions noted are these: octanol/water.
Series [3] has as its system Plasmodium falciparum. The series is described as follows: Concentration required to reduce chloroquine IC50 by 50%. The format is functional, organism-based. The conditions noted are these: Plasmodium falciparum. In a few lines: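 Synergy isotopic microtest on sorbitol-synchronized W2 (Indochina) and 3D7 in RPMI 1640 with 10% human serum, HEPES/NaHCO3, parasitemia 0.5%, hematocrit 1.5%. CQ was combined with subinhibitory fixed DEEA concentrations, and 3H-hypoxanthine was added for 48 h at 37 °C under 10% O2/6% CO2/84% N2. Reversal IC50 is the DEEA concentration halving CQ IC50, found by nonlinear regression of log-dose/IC50.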

A short description of series [4]: In vitro hemolytic concentration on uninfected erythrocytes. The format is functional, Homo sapiens. In a few lines:
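Washed A+ human erythrocytes were held at 1.5% hematocrit in RPMI 1640 with 10% human serum, 25 mM HEPES and 25 mM NaHCO3. Drug (2 mM to 1 μM final, triplicate) was added for 42 h at 37 °C under 10% O2/6% CO2. Released hemoglobin in supernatant was measured with TMB/H2O2 at 455 nm. HC50 is relative to 5% saponin lysis, by nonlinear regression.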

Series [5] deals with Plasmodium falciparum. Put plainly: In vitro inhibitory activity against multidrug-resistant Plasmodium falciparum W2 Indochina. Format: functional, organism-based. The conditions noted are these: Plasmodium falciparum. In a few lines:
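Clone W2 (Indochina), sorbitol-synchronized, was grown in RPMI 1640 with 10% human serum, 25 mM HEPES and 25 mM NaHCO3, at final parasitemia 0.5% and hematocrit 1.5%. The drug was present for 48 h at 37 °C under 10% O2/6% CO2/84% N2. Growth was read as 3H-hypoxanthine uptake (1 μCi/well). IC50 came from nonlinear regression of log-dose/response as the geometric mean with 95% CI.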

A short description of series [6]: Cytotoxicity against Chinese hamster ovary cells. The format is cell-based, Cricetulus griseus. The gist of the method:
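Cells were then exposed to graded drug concentrations for 48 h at 37 °C, 5% CO2. MTT (1 mg/mL in PBS) was added for 3 h, and formazan was dissolved in DMSO and read at 570/630 nm. IC50 came from nonlinear regression versus drug-free wells.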

A short description of series [7]: Partition coefficient (logD7.0). Format: physicochemical. The conditions noted are these: octanol/water.
In series [8] the test system is Plasmodium falciparum. Put plainly: Accumulation coefficient of chloroquine at 1 uM-10 uM of DEEA against Plasmodium falciparum W2. The format is functional. In a few lines:
(§1)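 W2 infected erythrocytes were suspended in RPMI 1640 with 25 mM HEPES and 25 mM NaHCO3 (2% parasitemia, 2% hematocrit). They were mixed over silicone oil with buffer holding [3H]CQ (26 Ci/mmol) plus DEEA at 1 or 10 μM. Incubation was 1 h at 37 °C under 10% O2/6% CO2/84% N2, followed by 1 min centrifugation. Ratio = parasite [3H]CQ (infected minus uninfected cells) / same-volume buffer.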

A short description of series [9]: Dissociation constant (pKa). Format: physicochemical.
Series [10] has as its system Plasmodium falciparum. The series is described as follows: Accumulation coefficient of chloroquine at 1 uM-10 uM of DEEA against Plasmodium falciparum W2; Range is from 22-29. Format: functional. The gist of the method:
as §1

The test system of series [11] is Plasmodium falciparum. Put plainly: Accumulation coefficient of chloroquine at 1 uM-10 uM of DEEA against Plasmodium falciparum W2;Range is from 30-23. The format is functional. The gist of the method:
as §1

For series [12], the system named is Plasmodium falciparum. Put plainly: Accumulation coefficient of chloroquine at 1 uM-10 uM of DEEA against Plasmodium falciparum W2; Range is from 50-66. Format: functional. In a few lines: as §1
Series [13] has as its system Plasmodium falciparum. The series is described as follows: Accumulation coefficient of chloroquine at 1 uM-10 uM of DEEA against Plasmodium falciparum W2; Range is from 37-42. Format: functional. In a few lines: as §1
Series [14] has as its system Plasmodium falciparum. Put plainly: Percent reversal against Plasmodium falciparum W2 at 1 uM DEEA.

A word on the logP: it is the decadic logarithm of the partition coefficient of the neutral form, usually between octanol and water. As a reminder, the IC50 is the concentration needed to halve the response being measured. Low values mean greater potency in that assay, high ones weaker potency in that assay. For orientation: HC50 means the concentration giving 50% haemolysis. Low readings indicate more damage to red cells, high ones less damage to red cells. By logD is commonly meant lipophilicity at a set pH, counting ionised and neutral species. The term pKa denotes the pH at which an ionisable group is half protonated. The low end stands for a stronger acid or weaker base, the high end for a weaker acid or stronger base. As for `CC1C2c3ccccc3C(c3ccccc32)C1CN(C)C` (stereo not given), the Reversal in series [1] was found to be 60%. Moreover, the logP in [2] (read-out: logP) came to 4.24. For the same compound, the figures for the IC50 in [3] and in series [5] were 0.4 µM and 30 µM, respectively. This compound also gave an HC50 in series [4] of 1402 µM. The compound also registered a Cytotoxicity in [6] of 711 µM. The logD in [7] (pH 7, read-out: logD) worked out at 2.25. Moreover, the Accumulation coefficient in series [8] is given as 62. Further, the pKa in [9] stood at 8.99.

In the case of `NC(=O)C1C2c3ccccc3C(c3ccccc32)C1C(N)=O` (stereo not given), the Reversal in series [1] worked out at 0%. Besides, the logP in series [2] (read-out: logP) came out at 0.86. Besides, the IC50 in series [3] came out at 50 µM; in series [5], 44 µM. In series [4], this compound yielded an HC50 of over 2000 µM. Moreover, the Cytotoxicity in series [6] is over 2000 µM. Further, the logD in [7] (pH 7, read-out: logD) came out at 0.86. For the same compound, in [9], the pKa is -0.96. Further, in series [10], the Accumulation coefficient was found to be 29.

`CN(C)C1CC2c3ccccc3C1c1ccccc12` (stereo not given): the Reversal in series [1] turned out to be 60%. In addition, the logP in series [2] (read-out: logP) came out at 3.67. The IC50 in series [3] amounted to 0.8 µM; in series [5], 9.3 µM. The compound further displayed an HC50 in series [4] of over 2000 µM. For the same compound, the Cytotoxicity in series [6] was over 2000 µM. Moreover, the logD in [7] (pH 7, read-out: logD) was determined as 2. Besides, the Accumulation coefficient in [8] is recorded as 219. In series [9], this compound had a pKa of 8.67.

The compound `CN(C)C(=O)C1=C(C(=O)N(C)C)C2c3ccccc3C1c1ccccc12` showed an Accumulation coefficient in series [11] of 30. The Reversal in [1] is reported as 0%. Also, the logP in series [2] (read-out: logP) worked out at 2.15. Further, the IC50 in series [3] is over 50 µM; in [5] it was 36.5 µM. The compound also came in with an HC50 in series [4] of over 2000 µM. Moreover, the Cytotoxicity in series [6] is over 2000 µM. In addition, the logD in [7] (pH 7, read-out: logD) turned out to be 2.15.

Regarding `CN(C)CC1C2c3ccccc3C(c3ccccc32)C1COC(=O)N(C)C` (stereo not given), the Reversal in [1] turned out to be 25%. In series [2] (read-out: logP), the logP was 2.99. Besides, the figures for the IC50 in series [3] and in series [5] were 1.6 µM and 21 µM, respectively. This compound showed an HC50 in series [4] of 1563 µM. In [6], this compound had a Cytotoxicity of 758 µM. The logD in series [7] (pH 7, read-out: logD) was determined as 1. In series [12], this compound showed an Accumulation coefficient of 66. For the same compound, the pKa in [9] is 8.99.

`CC1C2c3ccccc3C(c3ccccc32)C1C(=O)Nc1cccnc1` (stereo not given): the Reversal in series [1] came out at 0%. For the same compound, the logP in series [2] (read-out: logP) came out at 3.85. The same compound displayed an HC50 in [4] of over 2000 µM. The compound also displayed an IC50 in series [5] of 164 µM. For the same compound, in series [6], the Cytotoxicity is 93 µM. Further, the logD in series [7] (pH 7, read-out: logD) turned out to be 3.85. This compound also registered an Accumulation coefficient in series [8] of 10. In addition, the pKa in series [9] was 4.14.

Regarding `CC(CN1c2ccccc2Sc2ccccc21)N(C)C` (stereo not given) [PROMETHAZINE], in [1], the Reversal amounted to 67%. Also, the logP in series [2] (read-out: logP) came out at 3.86. Also, the IC50 is 0.4 µM in series [3] and 20 µM in [5]. Further, in [4], the HC50 came out at 618 µM. The Cytotoxicity in series [6] was determined as 702 µM. Also, the logD in series [7] (pH 7, read-out: logD) was found to be 1.96. This compound also showed an Accumulation coefficient in series [13] of 42. The compound also showed a pKa in [9] of 8.89.

Turning to `CC1C2c3ccccc3C(c3ccccc32)C1C[N+](C)(C)C.[I-]` (stereo not given), the Reversal in series [1] was found to be 37%. The logP in [2] (read-out: logP) was found to be 1.32. Also, the figures for the IC50 in series [3] and in series [5] were 3.5 µM and 16 µM, respectively. Further, the HC50 in [4] was over 2000 µM. For the same compound, in series [6], the Cytotoxicity was over 2000 µM. The logD in series [7] (pH 7, read-out: logD) was found to be 1.32. This compound displayed an Accumulation coefficient in series [8] of 192.

`O=C(NCCCCCCCCCCNC(=O)C1=CC2c3ccccc3C1c1ccccc12)C1=CC2c3ccccc3C1c1ccccc12`: the Reversal in [1] was found to be 0%. The compound also yielded a logP in series [2] of 9.16. The compound also yielded an HC50 in [4] of over 2000 µM. For the same compound, half-maximal inhibition in [5] (IC50) was put at 8 µM. Moreover, the Cytotoxicity in [6] is over 2000 µM. Further, in series [7], the logD is 9.16. This compound also returned an Accumulation coefficient in series [8] of 34. Also, the pKa in [9] is -1.14.

In the case of `CN(C)CC1C2c3ccccc3C(c3ccccc32)C1CN(C)C` (stereo in doubt; 5), in [2] (read-out: logP), the logP is 3.41. In addition, the values for the IC50 in series [3] and in series [5] were 0.25 µM and 2 µM, respectively. The same compound showed an HC50 in series [4] of over 2000 µM. In addition, the Reversal in series [14] is listed as 80%. The compound also yielded a Cytotoxicity in series [6] of 1035 µM. Further, the logD in series [7] (pH 7, read-out: logD) worked out at 0. The pKa in [9] was found to be 9.19.
